For assay [1], the system named is Rattus norvegicus. The experiment in a line: In vivo inhibitory effect on the myocardial infarct size of ischemia-reperfusion injury model of rat. Administered intravenously 5 min before occlusion. The assay is classed as functional, Myocardium. The essentials:
(§1)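 Male Wistar rats (11–12 weeks), anesthetized; left coronary artery occluded 1 h, then reperfused 24 h. Dose 0.1 or 0.3 mg/kg iv, 5 min before occlusion. Area at risk stained with 1% Evans blue; six left-ventricle slices stained with 1% TTC, 37 °C, 10 min. Infarct size expressed as % of area at risk by weight. n = 5–7.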

Assay [2] can be described thus: in vitro inhibition against NHE to inhibit the acid induced swelling in human platelets by 50%. The assay is classed as functional. A digest of the protocol: (§2)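 Platelet-rich plasma from forearm-vein blood of normal adult men, adjusted to 10 × 10^4/µL. Compound in DMSO added 3 min before sodium propionate buffer (135 mM, pH 6.7, 37 °C), final DMSO 1%. Light transmission at 550 nm recorded; maximum upstroke velocity in the first minute used. 100% inhibition defined by vehicle vs HOE-642 (10^-5 M). IC50 = 50% inhibition of swelling; triplicate experiments.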

Assay [3] in a line: In vitro inhibition of acid induced swelling in rat platelets by 50% as a measure of NHE inhibition. The assay is classed as functional. The essentials: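 Platelet-rich plasma from male Wistar rats (13–15 weeks), diluted in saline to 40 × 10^4/µL. Compound in DMSO added 3 min before sodium propionate buffer (135 mM, pH 6.7, 37 °C), final DMSO 1%. Swelling read as the change in 550 nm light transmission 1 min later, corrected with platelet-poor plasma. 100% inhibition defined by vehicle vs HOE-642 (10^-5 M). IC50 from triplicate experiments.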

Assay [4] deals with Rattus norvegicus. The assay is described as follows: In vivo inhibitory effect on the Myocardial Infarct size of Ischemia-Reperfusion Injury model of rat. Administered intravenously […]. The assay is classed as functional, Myocardium. As to conditions: in the assay text read “5 min before” for “2 hr before”.
The subject of assay [5] is Rattus norvegicus. The assay is described as follows: In vivo inhibitory effect on the Myocardial Infarct size of Ischemia-Reperfusion Injury model of rat. Administered intravenously 5 min before occlusion. The assay is classed as functional, Myocardium. The essentials:
as §1

Assay [6] concerns Rattus norvegicus. The experiment in a line: In vivo inhibitory effect on the myocardial infarct size of ischemia-reperfusion injury model of rat administered intravenously 5 min before occlusion. The assay is classed as functional, Myocardium. The essentials:
as §1

Assay [7] can be described thus: In vitro inhibition against Na+/H+ exchanger(NHE) by measuring its ability to inhibit the acid induced swelling in human platelets by 50%. The assay is classed as functional. A digest of the protocol:
as §2

`CS(=O)(=O)O.CS(=O)(=O)O.Cc1ccnc2c1/C(=N/N=C(N)N)C[C@H](c1ccccc1Cl)C2` gave an Inhibition in the assay with Rattus norvegicus [1] of 44%. In addition, the 50% inhibitory concentration (IC50) in assay [2] turned out to be 9 nM.

Turning to `Cc1ccnc2c1/C(=N/N=C(N)N)CC(c1ccccn1)C2.Cl.Cl` (stereo unspecified), in assay [3], the Inhibition was 23%.

Compound `Cc1ccnc2c1/C(=N/N=C(N)N)CC(c1ccncc1)C2.Cl.Cl` (stereo unspecified) had an Inhibition in assay [3] of 25%.

Turning to `CS(=O)(=O)O.CS(=O)(=O)O.Cc1ccc(F)cc1[C@H]1C/C(=N\N=C(N)N)c2c(C)ccnc2C1`, the Inhibition in the assay with Rattus norvegicus [4] turned out to be 33%. Moreover, in assay [2], the IC50 was 13 nM.

`CS(=O)(=O)O.CS(=O)(=O)O.Cc1ccnc2c1/C(=N/N=C(N)N)C[C@H](c1cc(Cl)sc1Cl)C2` had an Inhibition with Rattus norvegicus [5] of 43%. Besides, in assay [2], inhibition was half-maximal at 7 nM (IC50).

The compound `CC(C)c1ccc(C(=O)N=C(N)N)cc1S(C)(=O)=O` [CARIPORIDE] registered an Inhibition in the assay with Rattus norvegicus [6] of 28%. The IC50 in assay [7] worked out at 210 nM.

In assay [3], `Cc1ccnc2c1/C(=N/N=C(N)N)CC(c1c(Cl)cccc1Cl)C2.Cl.Cl` (stereo unspecified) showed an Inhibition of 23%.

The values above are taken from ChEMBL document CHEMBL1135437, “Novel, non-acylguanidine-type Na(+)/H(+) exchanger inhibitors: synthesis and pharmacology of 5-tetrahydroquinolinylidene aminoguanidine derivatives” (J Med Chem, 2002).
